ChEMBL document CHEMBL1131139, “Synthesis and antibacterial activity of ketolides (6-O-methyl-3-oxoerythromycin derivatives): a new class of antibacterials highly potent against macrolide-resistant and -susceptible respiratory pathogens” (1998)
≈ marks a conversion by molar mass, not a printed value.

Assays:
Format in all cases: functional
Escherichia coli = assay: In vitro inhibitory activity against Escherichia coli (250 UC5)
Method in brief: (§1)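 Two-fold agar dilution on Mueller-Hinton agar (pH 7.4). Inoculum from overnight plate cultures suspended in Mueller-Hinton broth, adjusted to 10^9 CFU/mL, diluted 1:200 and spotted by multipoint inoculator at about 10^4 CFU/spot. Plates incubated 37 °C for 20 h. MIC taken as lowest concentration with no visible growth.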

Staphylococcus aureus [1] = assay: In vitro inhibitory activity against Staphylococcus aureus (EryRc 011CB20); method in brief: as §1
Haemophilus influenzae [2] = assay: In vitro inhibitory activity against Haemophilus influenzae (351HT3); method in brief: as §1
[3] = system: Staphylococcus epidermidis; assay: In vitro inhibitory activity against Staphylococcus epidermidis (EryRi 012GO11i); method in brief: as §1
Streptococcus pneumoniae [4] = assay: In vitro inhibitory activity against Streptococcus pneumoniae (EryRi 030SJ5i); method in brief: as §1
Streptococcus pneumoniae [5] = assay: In vitro inhibitory activity against Streptococcus pneumoniae (EryRc 030SJ1); method in brief: as §1
Streptococcus pneumoniae [6] = assay: In vitro inhibitory activity against Streptococcus pneumoniae (032UC1); method in brief: as §1
Streptococcus pyogenes = assay: In vitro inhibitory activity against Streptococcus pyogenes (02A1UC1); method in brief: as §1
Staphylococcus aureus [7] = assay: In vitro inhibitory activity against Staphylococcus aureus (011UC4); method in brief: as §1
Haemophilus influenzae [8] = assay: In vitro inhibitory activity against Haemophilus influenzae (351CB12); method in brief: as §1
Staphylococcus aureus [9] = assay: In vitro inhibitory activity against Staphylococcus aureus (EryRi 011GO25i); method in brief: as §1

| Structure (SMILES) | MIC (Escherichia coli) [µg/mL] | MIC (Staphylococcus aureus [1]) [µg/mL] | MIC (Haemophilus influenzae [2]) [µg/mL] | MIC [3] [µg/mL] | MIC (Streptococcus pneumoniae [4]) [µg/mL] | MIC (Streptococcus pneumoniae [5]) [µg/mL] | MIC (Streptococcus pneumoniae [6]) [µg/mL] | MIC (Streptococcus pyogenes) [µg/mL] | MIC (Staphylococcus aureus [7]) [µg/mL] | MIC (Haemophilus influenzae [8]) [µg/mL] | MIC (Staphylococcus aureus [9]) [µg/mL] |
| --- | --- | --- | --- | --- | --- | --- | --- | --- | --- | --- | --- |
| CC[C@H]1OC(=O)[C@H](C)C(=O)[C@H](C)[C@@H](O[C@@H]2O[C@H](C)C[C@H](N(C)C)[C@H]2O)[C@](C)(OC)C[C@@H](C)/C(=N\OCCNCCCn2ccnc2)[C@H](C)[C@@H](O)[C@]1(C)O | 40 (≈ 53.1 µM) | 40 (≈ 53.1 µM) | 5 (≈ 6.63 µM) | 1.2 (≈ 1.59 µM) | 20 (≈ 26.5 µM) | 40 (≈ 53.1 µM) | 0.3 (≈ 0.398 µM) | 0.04 (≈ 0.0531 µM) | 0.3 (≈ 0.398 µM) | 5 (≈ 6.63 µM) | 2.5 (≈ 3.32 µM) |
| CC[C@H]1OC(=O)[C@H](C)C(=O)[C@H](C)[C@@H](O[C@@H]2O[C@H](C)C[C@H](N(C)C)[C@H]2O)[C@](C)(OC)C[C@@H](C)/C(=N\OCCN2CCCCC2)[C@H](C)[C@@H](O)[C@]1(C)O | 40 (≈ 56 µM) | 40 (≈ 56 µM) | 40 (≈ 56 µM) | 0.6 (≈ 0.84 µM) | 40 (≈ 56 µM) | 20 (≈ 28 µM) | 10 (≈ 14 µM) | 0.15 (≈ 0.21 µM) | 0.6 (≈ 0.84 µM) | 20 (≈ 28 µM) | 2.5 (≈ 3.5 µM) |
| CC[C@H]1OC(=O)[C@H](C)C(=O)[C@H](C)[C@@H](O[C@@H]2O[C@H](C)C[C@H](N(C)C)[C@H]2O)[C@](C)(OC)C[C@@H](C)/C(=N\OCc2c(C)cc(C)cc2C)[C@H](C)[C@@H](O)[C@]1(C)O | 40 (≈ 54.4 µM) | 10 (≈ 13.6 µM) | 40 (≈ 54.4 µM) | 0.6 (≈ 0.816 µM) | 5 (≈ 6.8 µM) | 5 (≈ 6.8 µM) | 0.04 (≈ 0.0544 µM) | 0.3 (≈ 0.408 µM) | 0.3 (≈ 0.408 µM) | 40 (≈ 54.4 µM) | 0.6 (≈ 0.816 µM) |
| CC[C@H]1OC(=O)[C@H](C)C(=O)[C@H](C)[C@@H](O[C@@H]2O[C@H](C)C[C@H](N(C)C)[C@H]2O)[C@](C)(OC)C[C@@H](C)/C(=N\OC2CCCN(C)C2)[C@H](C)[C@@H](O)[C@]1(C)O (some centres undefined) | 40 (≈ 57.1 µM) | 40 (≈ 57.1 µM) | 10 (≈ 14.3 µM) | 0.6 (≈ 0.857 µM) | 40 (≈ 57.1 µM) | 10 (≈ 14.3 µM) | 0.02 (≈ 0.0286 µM) | 0.04 (≈ 0.0571 µM) | 0.08 (≈ 0.114 µM) | 10 (≈ 14.3 µM) | 0.3 (≈ 0.429 µM) |
| C#CCNCCO/N=C1\[C@H](C)C[C@@](C)(OC)[C@H](O[C@@H]2O[C@H](C)C[C@H](N(C)C)[C@H]2O)[C@@H](C)C(=O)[C@@H](C)C(=O)O[C@H](CC)[C@@](C)(O)[C@H](O)[C@H]1C | 40 (≈ 58.5 µM) | 40 (≈ 58.5 µM) | 20 (≈ 29.2 µM) | 0.3 (≈ 0.439 µM) | 40 (≈ 58.5 µM) | 5 (≈ 7.31 µM) | 2.5 (≈ 3.66 µM) | 0.08 (≈ 0.117 µM) | 0.3 (≈ 0.439 µM) | 10 (≈ 14.6 µM) | 5 (≈ 7.31 µM) |
| CC[C@H]1OC(=O)[C@H](C)[C@@]2(O)O[C@@](C)(C[C@@H](C)/C(=N\OCOCCOC)[C@H](C)[C@@H](O)[C@]1(C)O)[C@H](O[C@@H]1O[C@H](C)C[C@H](N(C)C)[C@H]1O)[C@H]2C | 40 (≈ 59.1 µM) | 40 (≈ 59.1 µM) | 40 (≈ 59.1 µM) | 40 (≈ 59.1 µM) | 40 (≈ 59.1 µM) | 40 (≈ 59.1 µM) | 40 (≈ 59.1 µM) | 40 (≈ 59.1 µM) | 40 (≈ 59.1 µM) | 40 (≈ 59.1 µM) | 40 (≈ 59.1 µM) |
| CC[C@H]1OC(=O)[C@H](C)C(=O)[C@H](C)[C@@H](O[C@@H]2O[C@H](C)C[C@H](N(C)C)[C@H]2O)[C@](C)(OC)C[C@@H](C)C(=O)[C@H](C)[C@H]2N(NCCCc3ccccc3)C(=O)O[C@]12C | 40 (≈ 53.6 µM) | 40 (≈ 53.6 µM) | 1.2 (≈ 1.61 µM) | 0.15 (≈ 0.201 µM) | 0.15 (≈ 0.201 µM) | 5 (≈ 6.7 µM) | 0.02 (≈ 0.0268 µM) | 0.02 (≈ 0.0268 µM) | 0.08 (≈ 0.107 µM) | 1.2 (≈ 1.61 µM) | 0.15 (≈ 0.201 µM) |
| CCCN1C(=O)O[C@]2(C)[C@@H](CC)OC(=O)[C@H](C)C(=O)[C@H](C)[C@@H](O[C@@H]3O[C@H](C)C[C@H](N(C)C)[C@H]3O)[C@](C)(OC)C[C@@H](C)C(=O)[C@H](C)[C@@H]12 | 40 (≈ 61.1 µM) | 40 (≈ 61.1 µM) | 40 (≈ 61.1 µM) | 40 (≈ 61.1 µM) | 40 (≈ 61.1 µM) | 40 (≈ 61.1 µM) | 0.04 (≈ 0.0611 µM) | 0.15 (≈ 0.229 µM) | 1.2 (≈ 1.83 µM) | 40 (≈ 61.1 µM) | 5 (≈ 7.64 µM) |
| CC[C@H]1OC(=O)[C@H](C)C(=O)[C@H](C)[C@@H](O[C@@H]2O[C@H](C)C[C@H](N(C)C)[C@H]2O)[C@](C)(OC)C[C@@H](C)/C(=N\OC2CCCN(CCCc3ccccc3)C2)[C@H](C)[C@@H](O)[C@]1(C)O (some centres undefined) | 40 (≈ 49.7 µM) | 40 (≈ 49.7 µM) | 5 (≈ 6.22 µM) | 0.6 (≈ 0.746 µM) | 0.3 (≈ 0.373 µM) | 1.2 (≈ 1.49 µM) | 0.08 (≈ 0.0995 µM) | 0.08 (≈ 0.0995 µM) | 0.3 (≈ 0.373 µM) | 0.6 (≈ 0.746 µM) | 0.6 (≈ 0.746 µM) |
| CC[C@H]1OC(=O)[C@H](C)C(=O)[C@H](C)[C@@H](O[C@@H]2O[C@H](C)C[C@H](N(C)C)[C@H]2O)[C@](C)(OC)C[C@@H](C)C(=O)[C@@H](C)[C@H]2N(N)C(=O)O[C@]12C | 40 (≈ 63.7 µM) | 40 (≈ 63.7 µM) | 40 (≈ 63.7 µM) | 40 (≈ 63.7 µM) | 40 (≈ 63.7 µM) | 40 (≈ 63.7 µM) | 5 (≈ 7.96 µM) | 2.5 (≈ 3.98 µM) | 40 (≈ 63.7 µM) | 40 (≈ 63.7 µM) | 40 (≈ 63.7 µM) |
| CC[C@H]1OC(=O)[C@H](C)C(=O)[C@H](C)[C@@H](O[C@@H]2O[C@H](C)C[C@H](N(C)C)[C@H]2O)[C@](C)(OC)C[C@@H](C)C(=O)[C@H](C)[C@H]2N(NCCCc3ccnc4ccc(OC)cc34)C(=O)O[C@]12C | 40 (≈ 48.4 µM) | 40 (≈ 48.4 µM) | 1.2 (≈ 1.45 µM) | 0.08 (≈ 0.0967 µM) | 0.02 (≈ 0.0242 µM) | 0.08 (≈ 0.0967 µM) | 0.02 (≈ 0.0242 µM) | 0.02 (≈ 0.0242 µM) | 0.04 (≈ 0.0484 µM) | 2.5 (≈ 3.02 µM) | 0.08 (≈ 0.0967 µM) |
| CC[C@H]1OC(=O)[C@H](C)[C@@H](O[C@H]2C[C@@](C)(OC)[C@@H](O)[C@H](C)O2)[C@H](C)[C@@H](O[C@@H]2O[C@H](C)C[C@H](N(C)C)[C@H]2O)[C@](C)(OC)C[C@@H](C)C(=O)[C@H](C)[C@H]2N(CCCCc3ccccc3)C(=O)O[C@]12C | 40 (≈ 44.2 µM) | 20 (≈ 22.1 µM) | 2.5 (≈ 2.76 µM) | 40 (≈ 44.2 µM) | 1.2 (≈ 1.33 µM) | 10 (≈ 11 µM) | 0.02 (≈ 0.0221 µM) | 0.04 (≈ 0.0442 µM) | 0.3 (≈ 0.331 µM) | 2.5 (≈ 2.76 µM) | 20 (≈ 22.1 µM) |
| CC[C@H]1OC(=O)[C@H](C)C(=O)[C@H](C)[C@@H](O[C@@H]2O[C@H](C)C[C@H](N(C)C)[C@H]2O)[C@](C)(OC)C[C@@H](C)/C(=N\O[C@@H]2CCCN(Cc3ccc(-c4ccccc4)cc3)C2)[C@H](C)[C@@H](O)[C@]1(C)O | 40 (≈ 46.9 µM) | 20 (≈ 23.5 µM) | 40 (≈ 46.9 µM) | 0.6 (≈ 0.704 µM) | 0.3 (≈ 0.352 µM) | 5 (≈ 5.87 µM) | 0.3 (≈ 0.352 µM) | 0.04 (≈ 0.0469 µM) | 0.6 (≈ 0.704 µM) | 10 (≈ 11.7 µM) | 0.3 (≈ 0.352 µM) |
| CC[C@H]1OC(=O)[C@H](C)C(=O)[C@H](C)[C@@H](O[C@@H]2O[C@H](C)C[C@H](N(C)C)[C@H]2O)[C@](C)(OC)C[C@@H](C)/C(=N/OCOCCOC)[C@H](C)[C@@H](O)[C@]1(C)O | 40 (≈ 57.9 µM) | 40 (≈ 57.9 µM) | 40 (≈ 57.9 µM) | 1.2 (≈ 1.74 µM) | 10 (≈ 14.5 µM) | 40 (≈ 57.9 µM) | 0.15 (≈ 0.217 µM) | 0.15 (≈ 0.217 µM) | 1.2 (≈ 1.74 µM) | 40 (≈ 57.9 µM) | 2.5 (≈ 3.62 µM) |
